Key:
Test in all cases: coupled photometric phosphate release assay
Type in all cases: biochemical, synthetic construct
Conditions in all cases: 100 mM Tris/HCl pH 7.8, 5 mM MgCl2, 25°C
Anc7 = system: Anc7
Method in brief: (§1)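 Ancestral enzyme expressed in E. coli BW25113 (0.5 mM IPTG, overnight at 20°C). Purified by Ni affinity chromatography and size exclusion in 50 mM Tris/HCl pH 7.5, 400 mM NaCl, 2 mM MgCl2. Phosphate release coupled with 0.5 mM inosine, 0.25 U/ml purine nucleoside phosphorylase and 2.5 U/ml xanthine oxidase, at varied substrate concentrations. Reaction started with enzyme. Km fitted to Michaelis–Menten from initial slopes.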

Anc6 = system: Anc6
Method in brief: as §1

Anc5 = system: Anc5
Method in brief: as §1

SMILES: N[C@H](COP(=O)(O)O)Cc1c[nH]cn1 [HolP]
- Km (Anc7): 122 ± 31 µM
- Km (Anc6): 59 ± 12 µM
- Km (Anc5): 698 ± 123 µM

— article PMC9798254 (Protein Science : A Publication of the Protein Society, 2023)
